Data published in ChEMBL document CHEMBL4359909, “De novo design approaches targeting an envelope protein pocket to identify small molecules against dengue virus” (Eur J Med Chem, 2019).
Values after ≈ are worked out from the molar mass of the structure shown. Active and inactive are the calls of the source. The rule behind the calls is not given here.

How the values were obtained:
[1] = Cytotoxicity against human A549 cells assessed as reduction in cell viability after 48 hrs by MTT assay; format: cell-based
[2] = Selectivity index, ratio of CC50 for human A549 or Mesocricetus auratus BHK21 cells to EC50 for antiviral activity against DENV-2 infected in A549or Mesocricetus auratus BHK21 cells; format: toxicity; settings: read-out: Ratio CC50/EC50
dengue virus type 2 = assay: Antiviral activity against DENV-2 infected in human A549 or Mesocricetus auratus BHK21 cells preincubated for 30 mins further incubated for 1 hr followed by replacement of fresh medium containing compounds and measured at 8 hrs post infection by renilla luciferase assay; format: functional, organism-based
Outline: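 Reporter DENV-2 carrying Renilla luciferase, MOI 1. Inoculum preincubated 30 min with compound, left on cells 1 h, then replaced by fresh medium containing compound. Luciferase read at 8 h p.i., reflecting entry and translation of incoming genome. EC50 is the concentration giving a two-fold drop in luciferase versus control; mean of at least two independent experiments.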

Dengue virus = assay: Antiviral activity in DENV infected in cells assessed as reduction in intracellular viral RNA level after 48 hrs by RT-PCR analysis
[3] = Half life in simulated gastric fluid at 50 uM measured up to 120 mins at pH 1.2 by HPLC-MS analysis; format: ADME
Outline: (§1)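 DMSO stock diluted in acetonitrile, added to PBS (pH 7.4), SGF (pH 1.2) or SIF (pH 6.8) at 50 μM final; shaking water bath 37°C, triplicate. Samples at 0–120 min quenched with acetonitrile containing warfarin internal standard, centrifuged, diluted in methanol:water, analysed by HPLC-MS (C18, ESI positive); quantified by peak area ratio to internal standard.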

[4] = Solubility in simulated gastric fluid at 1 mg incubated for 24 hrs in shaker and measured after 24 hrs by shake-flask method based UV-VIS-NIR spectrophotometric analysis; format: physicochemical
Outline: (§2)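 Shake-flask method: 1.0 mg compound in 1 mL simulated gastric fluid (pH 1.2), mixed at 1500 rpm at 37 °C for 24 h, then held at 37 °C for 24 h. Filtered at 0.2 µm and read by UV-VIS-NIR spectrophotometry against a calibration curve. Reported as mean ± SD of two independent experiments run in triplicate.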

[5] = Half life in mouse plasma at 50 uM measured up to 120 mins by HPLC-MS analysis; format: ADME, cell-free
Outline: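 Mouse plasma diluted to 80% with PBS, preheated; compound added at 50 μM final from DMSO stock; 37°C shaking, triplicate. Samples at 0–120 min deproteinized with cold acetonitrile plus warfarin internal standard, centrifuged at 4°C, supernatant diluted in methanol:water, HPLC-MS; peak area ratio to internal standard. Enalapril positive control.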

[6] = Solubility in PBS at 1 mg incubated for 24 hrs in shaker and measured after 24 hrs by shake-flask method based UV-VIS-NIR spectrophotometric analysis; format: physicochemical
Outline: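 Shake-flask method: 1.0 mg compound in 1 mL PBS (pH 7.4), mixed at 1500 rpm at 37 °C for 24 h, then held at 37 °C for 24 h. Filtered at 0.2 µm and read by UV-VIS-NIR spectrophotometry against a calibration curve. Reported as mean ± SD of two independent experiments run in triplicate.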

[7] = Solubility in simulated intestinal fluid at 1 mg incubated for 24 hrs in shaker and measured after 24 hrs by shake-flask method based UV-VIS-NIR spectrophotometric analysis; format: physicochemical
Outline: as §2, with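 “intestinal” for “gastric”, “6.8),” for “1.2),”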

[8] = Half life in PBS at 50 uM measured up to 120 mins at pH 7.4 by HPLC-MS analysis; format: physicochemical; outline: as §1
[9] = Half life in simulated intestinal fluid at 50 uM measured up to 120 mins at pH 6.8 by HPLC-MS analysis; format: ADME; outline: as §1
A549 = assay: Cytotoxicity against human A549 cells at 50 uM after 48 hrs by MTT assay; format: cell-based; settings: a549, 48 h

For CN1CCN(c2nccc(Nc3ccc(-c4cccc(Cl)c4)cc3)n2)CC1, the CC50 at 48 h [1] was 15.3 µM, the selectivity ratio [2] was 5 and the EC50 (dengue virus type 2) was 2.9 µM.
Work on CC1(C)CC(Nc2nccc(Nc3ccc(-c4cccc(Cl)c4)cc3)n2)CC(C)(C)N1 yielded a CC50 at 48 h [1] of 5.1 µM, a selectivity ratio [2] of 10 and an EC50 (dengue virus type 2) of 0.54 µM. For the same molecule, the Activity (Dengue virus) was “Active”.
With c1ccc(-c2ccc(Nc3ccnc(NCCN4CCCCC4)n3)cc2)cc1 the half-life at 50 µM [3] was greater than 2 h, the solubility thermodynamic at 24 h [4] was 506 µg/mL (≈ 1350 µM) and the half-life at 50 µM [5] was greater than 2 h. For the same molecule, the solubility thermodynamic at 24 h [6] was 32 µg/mL (≈ 85.7 µM), the solubility thermodynamic at 24 h [7] was 324 µg/mL (≈ 867 µM) and the half-life at 50 µM [8] was greater than 2 h. For the same molecule, the half-life at 50 µM [9] was greater than 2 h.
For OCCN1CCN(c2nccc(Nc3ccc(-c4ccccc4)cc3)n2)CC1, the EC50 (dengue virus type 2) was 19.9 µM.
For c1ccc(-c2ccc(Nc3ccnc(OCCN4CCOCC4)n3)cc2)cc1, the EC50 (dengue virus type 2) was 39.7 µM.
In the case of Clc1ccc(Nc2ccnc(NCCN3CCOCC3)n2)cc1, the CC50 at 48 h [1] is reported as 89.6 µM, the selectivity ratio [2] is reported as 4 and the Activity (A549) is reported as “Non-Toxic”. For the same molecule, the EC50 (dengue virus type 2) was 23.6 µM.
For CC1(C)CC(Nc2nccc(NCc3ccc(Cl)cc3)n2)CC(C)(C)N1, the CC50 at 48 h [1] was 21.1 µM, the selectivity ratio [2] was 12 and the EC50 (dengue virus type 2) was 1.8 µM.
O=C(Nc1ccnc(NCCN2CCOCC2)n1)c1ccc(-c2ccccn2)s1 gave a CC50 at 48 h [1] of 10.5 µM, a selectivity ratio [2] of 4 and an EC50 (dengue virus type 2) of 3.3 µM.
Cc1ccc(-c2ccc(Nc3ccnc(NC4CC(C)(C)NC(C)(C)C4)n3)cc2)cc1 showed a CC50 at 48 h [1] of 12 µM, a selectivity ratio [2] of 8 and an EC50 (dengue virus type 2) of 1.51 µM.
Work on CC1(C)CC(Nc2nccc(NCc3ccc(F)cc3)n2)CC(C)(C)N1 yielded a CC50 at 48 h [1] of 12.8 µM, a selectivity ratio [2] of 7 and an EC50 (dengue virus type 2) of 1.98 µM.
Work on CC1(C)CC(Nc2nccc(Nc3ccc(-c4ccc(Cl)cc4)cc3)n2)CC(C)(C)N1 yielded a CC50 at 48 h [1] of 9.8 µM, a selectivity ratio [2] of 54 and an EC50 (dengue virus type 2) of 0.18 µM. The Activity (Dengue virus) was “Active”.
Clc1cccc(-c2ccc(Nc3ccnc(NCc4cccnc4)n3)cc2)c1 gave a CC50 at 48 h [1] of 18.5 µM, a selectivity ratio [2] of 5 and an EC50 (dengue virus type 2) of 3.4 µM.
Cc1ccc(CNc2ccnc(NC3CC(C)(C)NC(C)(C)C3)n2)cc1 gave a CC50 at 48 h [1] of 15.2 µM, a selectivity ratio [2] of 3 and an EC50 (dengue virus type 2) of 4.9 µM.
With Clc1ccc(Nc2ccnc(NCc3cccnc3)n2)cc1 the EC50 (dengue virus type 2) was 24 µM.
Molecule Cc1ccc(-c2ccc(Nc3ccnc(N4CCN(C)CC4)n3)cc2)cc1 has a CC50 at 48 h [1] of 27.7 µM, a selectivity ratio [2] of 6 and an EC50 (dengue virus type 2) of 4.9 µM.
Molecule CN1CCN(c2nccc(Nc3ccc(-c4ccc(Cl)cc4)cc3)n2)CC1 has a CC50 at 48 h [1] of 23.5 µM, a selectivity ratio [2] of 5 and an EC50 (dengue virus type 2) of 3.3 µM.
In the case of c1ccc(-c2ccc(Nc3ccnc(NCCN4CCOCC4)n3)cc2)cc1, the CC50 at 48 h [1] is reported as 59 µM, the selectivity ratio [2] is reported as 7 and the EC50 (dengue virus type 2) is reported as 8.6 µM.
Cc1ccc(-c2ccc(Nc3ccnc(NCCN4CCOCC4)n3)cc2)cc1 gave a CC50 at 48 h [1] of 10.2 µM, a selectivity ratio [2] of 5 and an EC50 (dengue virus type 2) of 1.8 µM.
Work on COc1ccc(CNc2ccnc(NC3CC(C)(C)NC(C)(C)C3)n2)cc1 yielded a CC50 at 48 h [1] of 18.3 µM, a selectivity ratio [2] of 2 and an EC50 (dengue virus type 2) of 12.5 µM.
In the case of Clc1ccc(-c2ccc(Nc3ccnc(NCCN4CCCCC4)n3)cc2)cc1, the CC50 at 48 h [1] is reported as 14.3 µM, the selectivity ratio [2] is reported as 13 and the EC50 (dengue virus type 2) is reported as 1.1 µM.
For OCCN1CCN(c2nccc(Nc3ccc(Cl)cc3)n2)CC1, the EC50 (dengue virus type 2) was 24 µM.
For Cc1ccc(Nc2ccnc(NCCN3CCOCC3)n2)cc1, the CC50 at 48 h [1] was greater than 50 µM, the selectivity ratio [2] was greater than 2 and the EC50 (dengue virus type 2) was 21.3 µM.
Clc1ccc(CNc2ccnc(NCc3cccnc3)n2)cc1 gave an EC50 (dengue virus type 2) of 23.7 µM.
CC1(C)CC(Nc2nccc(Nc3ccc(Cl)cc3)n2)CC(C)(C)N1 gave a CC50 at 48 h [1] of 18.6 µM, a selectivity ratio [2] of 10 and an EC50 (dengue virus type 2) of 1.9 µM.
CC1(C)CC(Nc2nccc(Nc3ccc(-c4ccccc4)cc3)n2)CC(C)(C)N1 gave a half-life at 50 µM [3] greater than 2 h, a solubility thermodynamic at 24 h [4] of 76 µg/mL (≈ 189 µM) and a half-life at 50 µM [5] greater than 2 h. For the same molecule, the solubility thermodynamic at 24 h [6] was 93 µg/mL (≈ 232 µM), the solubility thermodynamic at 24 h [7] was 580 µg/mL (≈ 1440 µM) and the half-life at 50 µM [8] was greater than 2 h. For the same molecule, the half-life at 50 µM [9] was greater than 2 h.
Molecule Clc1ccc(/C=N/Nc2ccnc(NCCN3CCOCC3)n2)c(Cl)c1 has a CC50 at 48 h [1] of 76.5 µM, a selectivity ratio [2] of 8 and an EC50 (dengue virus type 2) of 10.6 µM.
Clc1ccc(-c2ccc(Nc3ccnc(NCc4cccnc4)n3)cc2)cc1 gave a CC50 at 48 h [1] of 25.7 µM, a selectivity ratio [2] of 6 and an EC50 (dengue virus type 2) of 4.1 µM.
